Assay results as given in ChEMBL document CHEMBL3045119, “Synthesis and fungicidal activity of novel aminophenazine-1-carboxylate derivatives” (J Agric Food Chem, 2010).

Columns and labels:
Assay type in all cases: functional
Mycosphaerella arachidis = experiment: Fungicidal activity against Mycosphaerella arachidis assessed as inhibition of mycelium growth at 50 ug/mL by mycelium growth rate method
How it was run: (§1)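 Mycelium growth rate method: colony diameters measured once mycelia had grown completely, and the relative inhibition rate (%) calculated from the diameters by formula. Phenazine-1-carboxylic acid ran as control. Values are the average of three replicate results.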

Fusarium oxysporum = experiment: Fungicidal activity against Fusarium oxysporum assessed as inhibition of mycelium growth at 50 ug/mL by mycelium growth rate method; how it was run: as §1
Alternaria solani = experiment: Fungicidal activity against Alternaria solani assessed as inhibition of mycelium growth at 50 ug/mL by mycelium growth rate method; how it was run: as §1
[1] = tested on: Botryosphaeria berengeriana; experiment: Fungicidal activity against Botryosphaeria berengeriana assessed as inhibition of mycelium growth at 50 ug/mL by mycelium growth rate method; how it was run: as §1
Fusarium graminearum = experiment: Fungicidal activity against Fusarium graminearum assessed as inhibition of mycelium growth at 50 ug/mL by mycelium growth rate method; how it was run: as §1

SMILES | inhibition at 50 µg/mL (Mycosphaerella arachidis) | inhibition at 50 µg/mL (Fusarium oxysporum) | inhibition at 50 µg/mL (Alternaria solani) | inhibition at 50 µg/mL [1] | inhibition at 50 µg/mL (Fusarium graminearum)
COC(=O)c1cccc2nc3c(C(=O)CCc4ccccc4)cccc3nc12 | 0% | 28% | 4.3% | 31.4% | 30.3%
COC(=O)c1cccc2nc3c(C(=O)c4ccc(Cl)cc4Cl)cccc3nc12 | 0% | 7.1% | 3.4% | 10.7% | 27.3%
COC(=O)c1cccc2nc3c(S(=O)(=O)c4ccc([N+](=O)[O-])cc4)cccc3nc12 | 25% | 17.9% | 13.8% | 17.9% | 31.8%
COC(=O)c1cccc2nc3c(S(=O)(=O)c4ccccc4[N+](=O)[O-])cccc3nc12 | 0% | 0% | 3.4% | 28.6% | 43.2%
CCCCOC(=O)c1cccc2nc3c(C(=O)CCCCl)cccc3nc12 | 8.3% | 10.7% | 6.1% | 0% | 0%
COC(=O)c1cccc2nc3cc(C(C)=O)ccc3nc12 | 0% | 0% | 3.3% | 3.9% | 12.7%
COC(=O)c1cccc2nc3cc(C(=O)COC(C)=O)ccc3nc12 | 4% | 5.3% | 6.5% | 1.8% | 4.8%
COC(=O)c1cccc2nc3cc(C(=O)CCCCl)ccc3nc12 | 7.7% | 0% | 37.7% | 0% | 36.8%
COC(=O)c1cccc2nc3cc(C(=O)CCc4ccccc4)ccc3nc12 | 2.6% | 11.1% | 19.1% | 0% | 2.4%
COC(=O)c1cccc2nc3cc(C(=O)c4ccc(Cl)cc4Cl)ccc3nc12 | 0% | 7.1% | 3% | 0% | 0%
COC(=O)c1cccc2nc3cc(S(=O)(=O)c4ccc([N+](=O)[O-])cc4)ccc3nc12 | 8% | 15.8% | 6.5% | 18.2% | 0%
COC(=O)c1cccc2nc3cc(S(=O)(=O)c4ccc(C)cc4)ccc3nc12 | 22.2% | 13.5% | 33.3% | 8% | 17.5%
COC(=O)c1cccc2nc3cc(C(=O)C(Cl)(Cl)Cl)ccc3nc12 | 12% | 5.3% | 0% | 21.8% | 4.8%
COC(=O)c1cccc2nc3c(NC(=O)CCCCl)c([N+](=O)[O-])ccc3nc12 | 35% | 16.3% | 20.5% | 34.4% | 40.4%
COC(=O)c1cccc2nc3c(N)c([N+](=O)[O-])cc([N+](=O)[O-])c3nc12 | 22.2% | 32% | 21.7% | 50% | 57.6%
CCCCOC(=O)c1cccc2nc3c(NC(=O)CCCCl)c([N+](=O)[O-])ccc3nc12 | 11.1% | 16% | 17.4% | 37.1% | 51.5%
CCCCOC(=O)c1cccc2nc3c(N)c([N+](=O)[O-])cc([N+](=O)[O-])c3nc12 | 5.6% | 24% | 17.4% | 42.9% | 53%
CCCCOC(=O)c1cccc2nc3c([N+](=O)[O-])c(N)ccc3nc12 | 12.5% | 17.9% | 17.2% | 16.1% | 25%
Nc1ccc2nc3c(C(=O)O)cccc3nc2c1 | 11.1% | 2.7% | 5.1% | 4.9% | 1.6%
